According to ChEMBL document CHEMBL1137426, “Bivalent inhibitors of glutathione S-transferase: the effect of spacer length on isozyme selectivity” (Bioorg Med Chem Lett, 2006):

Columns and labels:
[1] = biological target: T1, Glutathione S-transferase A1 (Homo sapiens, UniProt P08263); assay: Inhibition of GST A1-1
T1 sequence (P08263 whole entry): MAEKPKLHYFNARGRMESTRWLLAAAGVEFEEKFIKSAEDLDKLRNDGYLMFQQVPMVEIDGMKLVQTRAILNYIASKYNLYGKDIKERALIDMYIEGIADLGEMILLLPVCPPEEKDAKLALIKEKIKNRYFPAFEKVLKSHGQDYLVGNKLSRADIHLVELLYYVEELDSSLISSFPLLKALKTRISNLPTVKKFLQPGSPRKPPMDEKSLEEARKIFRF

Homo sapiens = organism: Homo sapiens; assay: Selectivity for GST A1-1 over GST P1-1
Outline: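 Ratio of IC50s from CDNB–GSH conjugation assays. Each E. coli-expressed, purified enzyme at 20 nM, GSH and CDNB at the respective K_M. Inhibitor diluted from DMSO stock into water, final DMSO <1%. Absorbance at 340 nm for 1 min, four-log concentration span, triplicate.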

[2] = biological target: Glutathione S-transferase P (Homo sapiens, UniProt P09211); assay: Inhibition of GST P1-1
Chain of Glutathione S-transferase P (P09211 whole entry): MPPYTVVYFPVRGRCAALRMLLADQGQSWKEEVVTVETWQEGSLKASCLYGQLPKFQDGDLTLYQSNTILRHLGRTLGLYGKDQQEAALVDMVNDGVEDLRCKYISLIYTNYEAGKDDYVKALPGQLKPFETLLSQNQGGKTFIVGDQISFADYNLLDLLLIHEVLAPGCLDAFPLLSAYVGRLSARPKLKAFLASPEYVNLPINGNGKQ

Compound | IC50 [1] [nM] | Selectivity ratio (Homo sapiens) | IC50 [2] [nM]
C=C(CC)C(=O)c1ccc(OCC(=O)NCc2cc(CNC(=O)COc3ccc(C(=O)C(=C)CC)c(Cl)c3Cl)cc(C(N)=O)c2)c(Cl)c1Cl | 32.7 | 30 | 
C=C(CC)C(=O)c1ccc(OCC(=O)O)c(Cl)c1Cl [ETHACRYNIC ACID] | 5000 |  | 
C=C(CC)C(=O)c1ccc(OCC(=O)NCC(=O)NCc2cc(CNC(=O)CNC(=O)COc3ccc(C(=O)C(=C)CC)c(Cl)c3Cl)cc(C(N)=O)c2)c(Cl)c1Cl | 24 | 29 | 704
C=C(CC)C(=O)c1ccc(OCC(=O)NCCCC(=O)NCc2cccc(C(N)=O)c2)c(Cl)c1Cl | 13800 | 1.1 | 15000
